Measurements of several laboratories.
Compare with care: the assays were run in different laboratories.

COc1ccc2c3c1O[C@H]1C[C@@H](OC(=O)c4ccccc4)C=C[C@@]31CCN(C)C2  Tmax (rat, brain; intravenous, 5 mg/kg): 4.8 min
COC(=O)C(NC(=O)c1cn(CCCCCF)c2ccccc12)C(C)(C)C (centres unmarked)  Tmax (male Sprague-Dawley rat, plasma; subcutaneous, 50 µg/kg): 42.5 min
Cc1ncc(C)n2nc(/C=C/c3nc(N4CCCC4)cc(N4CCOCC4)n3)nc12  Tmax (male Sprague-Dawley rat, plasma; oral, 0.3 mg/kg): 162 min
CN(C)C(=O)Oc1cc(OC(=O)N(C)C)cc(-c2cc3ccc(O)cc3o2)c1  Tmax (male rat, plasma; oral, 5 mg/kg): 94.8 min
O=C(Nc1cccnn1)N1CCN([C@@H]2CCOc3cc(C(F)(F)F)ccc32)CC1  Tmax (male Sprague-Dawley rat, plasma; oral, 1 mg/kg): 40.2 min
Cl.Cl.O=C(CCN1CCCCC1)c1ccc(-c2ccc(C(=O)CCN3CCCCC3)cc2)cc1  Tmax (Sprague-Dawley rat, plasma; intravenous, 5 mg/kg): 1.8 min
CCCCCCCC(=O)N[C@@H](CCCCN)C(=O)N[C@@H](CCCCN)C(=O)N[C@@H](C)C(=O)N[C@@H](CC(C)C)C(=O)N[C@@H](CCCCN)C(=O)N[C@@H](CC(C)C)C(=O)N[C@@H](C)C(=O)N[C@@H](CCCCN)C(=O)N[C@@H](CCCCN)C(=O)N1CCC[C@H]1C(=O)N[C@@H](CC(C)C)C(=O)N[C@@H](CCCCN)C(=O)N[C@@H](CC(C)C)C(=O)N[C@@H](CC(C)C)C(=O)N[C@@H](CCCCN)C(N)=O  Tmax (male Sprague-Dawley rat, blood; intravenous, 3 mg/kg, infusion): 40.2 min
CC(C)(C)[C@H](NC(=O)[C@H](CCONC(=N)N)NC(=O)Cc1ccc(CNC(=N)N)cc1)C(=O)N[C@@H](CCONC(=N)N)C(=O)NCc1ccc(C(=N)N)cc1  Tmax (male Sprague-Dawley rat, plasma; intraperitoneal, 2.5 mg/kg): 30 min
